# From paper PMC4245161 (ACS Chemical Biology, 2014)
# Experiments:
# [1] = system: GFP transcript in LDR cells; format: cell-based, mouse; conditions: 200 nM, 24 h, relative to DMSO-treated cells
# [2] = system: acetylated H3 at the CMV promoter in LDR cells; experiment: Chromatin immunoprecipitation of acetylated H3 at the CMV promoter; format: cell-based, mouse; conditions: 250 ng/mL, 24 h
# How it was run: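 LDR cells (C127 mouse mammary line carrying a silenced CMV-GFP reporter; DMEM, 10% heat-inactivated FBS) treated with test compound at 250 ng/mL or DMSO vehicle (24 h per legend; overnight per methods). Formaldehyde cross-linking, then ChIP by standard protocol with anti-acetylated H3 antibody. After cross-link reversal, PCR with CMV-promoter primers run on a gel. Controls were a no-antibody background and 10% input.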
compound,measurement,setting,value
CC(/C=C/C(=O)NO)=C\[C@@H](C)C(=O)c1ccc(N(C)C)cc1 [Trichostatin A],induction of GFP transcripts,[1],at least 5 fold
same,histone acetylation at the CMV promoter (ChIP),[2],markedly increases
